According to ChEMBL document CHEMBL4689842, “EUbOPEN Chemogenomics Library wave 1” (2021):

Test system: HEK-293T
Test: Multiplex assay against HEK293T;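 on Population Tubulin-Different-Phenotype (%): share of the cells with healthy nuclei that show this phenotype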
Assay type: toxicity, cell-based
Details: human
Outline: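 With compound added, live cells were imaged on a CQ1 microscope at 37°C and 5% CO2; staining with Hoechst33342, BioTracker Green Microtubule Cytoskeleton Dye, MitoTracker Red and Annexin V Alexa Fluor 680 had been done at seeding. The CellPathfinder machine-learning gating scheme split cells into Hoechst high-intensity objects or normal cells, normal cells into healthy, pyknosed or fragmented nuclei, and pyknosed cells into mitotic or apoptotic. The tubulin, mitochondrial-mass and membrane-permeability phenotypes are per cents of healthy-nucleus cells.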

[1] = 12 h, 1 µM, compound concentration 1 uM, replicate 1
[2] = 12 h, 1 µM, compound concentration 1 uM, replicate 2
[3] = 12 h, 10 µM, compound concentration 10 uM, replicate 1
[4] = 12 h, 10 µM, compound concentration 10 uM, replicate 2
[5] = 24 h, 1 µM, compound concentration 1 uM, replicate 1
[6] = 24 h, 1 µM, compound concentration 1 uM, replicate 2
[7] = 24 h, 10 µM, compound concentration 10 uM, replicate 1
[8] = 24 h, 10 µM, compound concentration 10 uM, replicate 2
[9] = 48 h, 1 µM, compound concentration 1 uM, replicate 1
[10] = 48 h, 1 µM, compound concentration 1 uM, replicate 2
[11] = 48 h, 10 µM, compound concentration 10 uM, replicate 1
[12] = 48 h, 10 µM, compound concentration 10 uM, replicate 2

## CCc1cccc(CC)c1NC(=O)c1nn(C)c2c1CCc1cnc(Nc3ccc(N4CCN(C)CC4)cc3OC)nc1-2
[1]
  Population Apoptotic (%): 27%
  Population Fragmented Nuclei (%): 14%
  Population Healthy Nuclei (%): 18%
  Population Hoechst High Intensity Objects (%): 18%
  Population Membrane Permeable-Phenotype (%): 11%
  Population Mitochondria Different-Phenotype (%): 32%
  Population Mitotic Cells (%): 72%
  Population Normal (%): 81%
  Population Pyknosed Nuclei (%): 67%
  Population Tubulin-Different-Phenotype (%): 75%
  Total Cell Count: 690
[2]
  Population Apoptotic (%): 19%
  Population Fragmented Nuclei (%): 2%
  Population Healthy Nuclei (%): 54%
  Population Hoechst High Intensity Objects (%): 7%
  Population Membrane Permeable-Phenotype (%): 5%
  Population Mitochondria Different-Phenotype (%): 69%
  Population Mitotic Cells (%): 80%
  Population Normal (%): 92%
  Population Pyknosed Nuclei (%): 42%
  Population Tubulin-Different-Phenotype (%): 97%
  Total Cell Count: 922
[3]
  Population Apoptotic (%): 19%
  Population Fragmented Nuclei (%): 11%
  Population Healthy Nuclei (%): 64%
  Population Hoechst High Intensity Objects (%): 14%
  Population Membrane Permeable-Phenotype (%): 13%
  Population Mitochondria Different-Phenotype (%): 12%
  Population Mitotic Cells (%): 80%
  Population Normal (%): 85%
  Population Pyknosed Nuclei (%): 24%
  Population Tubulin-Different-Phenotype (%): 54%
  Total Cell Count: 730
[4]
  Population Apoptotic (%): 5%
  Population Fragmented Nuclei (%): 3%
  Population Healthy Nuclei (%): 89%
  Population Hoechst High Intensity Objects (%): 2%
  Population Membrane Permeable-Phenotype (%): 8%
  Population Mitochondria Different-Phenotype (%): 24%
  Population Mitotic Cells (%): 94%
  Population Normal (%): 97%
  Population Pyknosed Nuclei (%): 6%
  Population Tubulin-Different-Phenotype (%): 57%
  Total Cell Count: 1395
[5]
  Population Apoptotic (%): 39%
  Population Fragmented Nuclei (%): 18%
  Population Healthy Nuclei (%): 17%
  Population Hoechst High Intensity Objects (%): 13%
  Population Membrane Permeable-Phenotype (%): 11%
  Population Mitochondria Different-Phenotype (%): 41%
  Population Mitotic Cells (%): 60%
  Population Normal (%): 86%
  Population Pyknosed Nuclei (%): 63%
  Population Tubulin-Different-Phenotype (%): 68%
  Total Cell Count: 683
[6]
  Population Fragmented Nuclei (%): 3%
  Population Healthy Nuclei (%): 27%
  Population Hoechst High Intensity Objects (%): 12%
  Population Membrane Permeable-Phenotype (%): 3%
  Population Mitochondria Different-Phenotype (%): 92%
  Population Normal (%): 87%
  Population Pyknosed Nuclei (%): 68%
  Population Tubulin-Different-Phenotype (%): 89%
  Total Cell Count: 901
[7]
  Population Apoptotic (%): 27%
  Population Fragmented Nuclei (%): 11%
  Population Healthy Nuclei (%): 77%
  Population Hoechst High Intensity Objects (%): 8%
  Population Membrane Permeable-Phenotype (%): 20%
  Population Mitochondria Different-Phenotype (%): 9%
  Population Mitotic Cells (%): 72%
  Population Normal (%): 91%
  Population Pyknosed Nuclei (%): 10%
  Population Tubulin-Different-Phenotype (%): 65%
  Total Cell Count: 803
[8]
  Population Apoptotic (%): 11%
  Population Fragmented Nuclei (%): 8%
  Population Healthy Nuclei (%): 88%
  Population Hoechst High Intensity Objects (%): 3%
  Population Membrane Permeable-Phenotype (%): 13%
  Population Mitotic Cells (%): 88%
  Population Normal (%): 96%
  Population Pyknosed Nuclei (%): 3%
  Population Tubulin-Different-Phenotype (%): 62%
  Total Cell Count: 1777

## Cl.O=c1c2cccn2c2ccccc2n1CCCN1CCC(c2ccc(Cl)cc2)CC1
[1]
  Population Apoptotic (%): 57%
  Population Fragmented Nuclei (%): 7%
  Population Healthy Nuclei (%): 47%
  Population Hoechst High Intensity Objects (%): 10%
  Population Membrane Permeable-Phenotype (%): 0%
  Population Mitochondria Different-Phenotype (%): 95%
  Population Mitotic Cells (%): 42%
  Population Normal (%): 89%
  Population Pyknosed Nuclei (%): 44%
  Population Tubulin-Different-Phenotype (%): 80%
  Total Cell Count: 267
[2]
  Population Apoptotic (%): 30%
  Population Fragmented Nuclei (%): 5%
  Population Healthy Nuclei (%): 38%
  Population Hoechst High Intensity Objects (%): 5%
  Population Membrane Permeable-Phenotype (%): 6%
  Population Mitochondria Different-Phenotype (%): 65%
  Population Mitotic Cells (%): 69%
  Population Normal (%): 94%
  Population Pyknosed Nuclei (%): 56%
  Population Tubulin-Different-Phenotype (%): 59%
  Total Cell Count: 238
[3]
  Population Apoptotic (%): 86%
  Population Fragmented Nuclei (%): 8%
  Population Healthy Nuclei (%): 34%
  Population Hoechst High Intensity Objects (%): 17%
  Population Membrane Permeable-Phenotype (%): 5%
  Population Mitochondria Different-Phenotype (%): 100%
  Population Mitotic Cells (%): 13%
  Population Normal (%): 82%
  Population Pyknosed Nuclei (%): 57%
  Population Tubulin-Different-Phenotype (%): 94%
  Total Cell Count: 297
[4]
  Population Apoptotic (%): 92%
  Population Fragmented Nuclei (%): 7%
  Population Healthy Nuclei (%): 19%
  Population Hoechst High Intensity Objects (%): 9%
  Population Mitochondria Different-Phenotype (%): 91%
  Population Mitotic Cells (%): 7%
  Population Normal (%): 90%
  Population Pyknosed Nuclei (%): 72%
  Population Tubulin-Different-Phenotype (%): 86%
  Total Cell Count: 212
[5]
  Population Apoptotic (%): 53%
  Population Fragmented Nuclei (%): 7%
  Population Healthy Nuclei (%): 55%
  Population Hoechst High Intensity Objects (%): 12%
  Population Membrane Permeable-Phenotype (%): 1%
  Population Mitochondria Different-Phenotype (%): 93%
  Population Mitotic Cells (%): 46%
  Population Normal (%): 87%
  Population Pyknosed Nuclei (%): 37%
  Population Tubulin-Different-Phenotype (%): 73%
  Total Cell Count: 278
[6]
  Population Apoptotic (%): 38%
  Population Fragmented Nuclei (%): 5%
  Population Healthy Nuclei (%): 56%
  Population Hoechst High Intensity Objects (%): 4%
  Population Membrane Permeable-Phenotype (%): 4%
  Population Mitochondria Different-Phenotype (%): 75%
  Population Mitotic Cells (%): 61%
  Population Normal (%): 95%
  Population Pyknosed Nuclei (%): 38%
  Population Tubulin-Different-Phenotype (%): 65%
  Total Cell Count: 296
[7]
  Population Apoptotic (%): 84%
  Population Fragmented Nuclei (%): 13%
  Population Healthy Nuclei (%): 36%
  Population Hoechst High Intensity Objects (%): 27%
  Population Membrane Permeable-Phenotype (%): 6%
  Population Mitochondria Different-Phenotype (%): 100%
  Population Mitotic Cells (%): 15%
  Population Normal (%): 72%
  Population Pyknosed Nuclei (%): 50%
  Population Tubulin-Different-Phenotype (%): 88%
  Total Cell Count: 286
[8]
  Population Apoptotic (%): 98%
  Population Fragmented Nuclei (%): 7%
  Population Healthy Nuclei (%): 34%
  Population Hoechst High Intensity Objects (%): 16%
  Population Membrane Permeable-Phenotype (%): 3%
  Population Mitochondria Different-Phenotype (%): 96%
  Population Mitotic Cells (%): 1%
  Population Normal (%): 83%
  Population Pyknosed Nuclei (%): 58%
  Population Tubulin-Different-Phenotype (%): 67%
  Total Cell Count: 206
[9]
  Population Apoptotic (%): 43%
  Population Healthy Nuclei (%): 77%
  Population Hoechst High Intensity Objects (%): 7%
  Population Membrane Permeable-Phenotype (%): 2%
  Population Mitochondria Different-Phenotype (%): 63%
  Population Mitotic Cells (%): 56%
  Population Normal (%): 92%
  Population Pyknosed Nuclei (%): 15%
  Population Tubulin-Different-Phenotype (%): 59%
  Total Cell Count: 453
[10]
  Population Apoptotic (%): 31%
  Population Fragmented Nuclei (%): 7%
  Population Healthy Nuclei (%): 70%
  Population Hoechst High Intensity Objects (%): 5%
  Population Membrane Permeable-Phenotype (%): 3%
  Population Mitochondria Different-Phenotype (%): 32%
  Population Mitotic Cells (%): 68%
  Population Normal (%): 94%
  Population Pyknosed Nuclei (%): 22%
  Population Tubulin-Different-Phenotype (%): 54%
  Total Cell Count: 461
[11]
  Population Apoptotic (%): 82%
  Population Fragmented Nuclei (%): 15%
  Population Healthy Nuclei (%): 35%
  Population Hoechst High Intensity Objects (%): 38%
  Population Membrane Permeable-Phenotype (%): 2%
  Population Mitochondria Different-Phenotype (%): 97%
  Population Mitotic Cells (%): 17%
  Population Normal (%): 61%
  Population Pyknosed Nuclei (%): 48%
  Population Tubulin-Different-Phenotype (%): 79%
  Total Cell Count: 311
[12]
  Population Apoptotic (%): 98%
  Population Fragmented Nuclei (%): 13%
  Population Healthy Nuclei (%): 42%
  Population Hoechst High Intensity Objects (%): 30%
  Population Membrane Permeable-Phenotype (%): 3%
  Population Mitochondria Different-Phenotype (%): 98%
  Population Mitotic Cells (%): 1%
  Population Normal (%): 69%
  Population Pyknosed Nuclei (%): 43%
  Population Tubulin-Different-Phenotype (%): 64%
  Total Cell Count: 191
